# Shown are actives, neighbours in structure and some others; about 1.7% of the full set was active somewhere.
# SKKanGAS inh: S. pyogenes SKKanGAS growth inhibitors in kanamycin, primary screen, streptokinase expression inhibitor project, SKKanGAS strain, BacTiter-Glo luminescence; inhibition, % at 7.5 µM; 1.3% of 300,000 active; 6 h; AID 1662, 2009;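 active = mean replicate score, as percent of positive control median, at least 50; inconclusive = mean below 50 but one replicate at or above 50; inactive = mean and every replicate below 50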;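 note: strain carries kanamycin resistance gene driven by streptokinase promoter and grows in 40 µg/ml kanamycin; loss of luminescence reflects streptokinase promoter inhibition or plain growth inhibition; 0% = median of DMSO wells and 100% = positive control at its reference dose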
# CSC inhib: cancer stem cell viability inhibitors, primary screen, luminescence | cancer stem cell-like cells viability | inhibition, % at 7.5 µM | 1.1% of 300,000 active | AID 2717, 2010; in the data active = inhibition above about 75%; inconclusive = no clear call, values can overlap the other calls; tested in HMLE shEcad cells
# FN deposit inh: inhibitors of fibronectin matrix deposition, primary screen, AH1F cells, Alexa488-fibronectin fluorescence, plate reader; AH1F fibroblasts, overnight; inhibition, % at 12.6 µM; 0.086% of 350,000 active;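 active = mean inhibition across replicates of 30% or more, regardless of how many single replicates reach that level; inconclusive = mean under 30% yet at least half of replicates reach 30%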;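 note: positive control wells lacked labelled fibronectin entirely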
#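 test system = AH1F fibroblasts assembling fluorescent fibronectin matrix | quantity = 10000 AH1F cells per well | buffer or medium = DMEM plus 2% serum, read in PBS | doses = single dose, pinned | incubation = 1 h cell attachment, overnight exposure to compound and label | detection = fluorescence at 485 nm excitation, 525 nm emission | read-out basis = inhibition from reduced deposited-fibronectin fluorescence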
# PglD DTNB: C. jejuni PglD acetyltransferase inhibitors, primary screen, biochemical, DTNB colorimetric, single point. UDP-N-acetylbacillosamine N-acetyltransferase PglD (Campylobacter jejuni). purified PglD enzyme, DTNB colorimetric CoA detection. inhibition, % at 12.5 µM. 0.098% of 360,000 active; in the data active = inhibition above about 16%, passing the limit was not always enough; inconclusive = no clear call, values can overlap the other calls
# PfHsp90 set2: growth inhibition of PfHsp90-expressing yeast, primary screen, antimalarial PfHsp90 inhibitor project, S. cerevisiae, BacTiter-Glo luminescence, single point, set 2; BacTiter-Glo ATP, 48 h; yeast lacking PDR1 and PDR3 efflux regulators; inhibition, % at 9.4 µM; 0.32% of 310,000 active; AID 504621, 2011;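 active = every replicate shows inhibition above about 80%, whatever the replicate mean, limit read from the data; inconclusive = mean inhibition reaches the set limit but some replicate falls short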;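 note: 0% = DMSO neutral controls and 100% = 20 µM radicicol positive controls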
# Rtt109 Vps75: inhibitors of C. albicans Rtt109/Vps75 HAT, primary screen, biochemical, ThioGlo CoA-SH fluorescence, plate reader. Histone acetyltransferase RTT109 (Candida albicans (strain SC5314 / ATCC MYA-2876)), …. purified Rtt109/Vps75, 4 h. inhibition, % at 34.9 µM. 0.16% of 330,000 active. AID 540336, 2011;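 active = inhibition of at least 50% in every replicate; inconclusive = best replicate reaches 50% inhibition but some replicates fall short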
# Target sequence (Q5AAJ8 whole entry, looked up): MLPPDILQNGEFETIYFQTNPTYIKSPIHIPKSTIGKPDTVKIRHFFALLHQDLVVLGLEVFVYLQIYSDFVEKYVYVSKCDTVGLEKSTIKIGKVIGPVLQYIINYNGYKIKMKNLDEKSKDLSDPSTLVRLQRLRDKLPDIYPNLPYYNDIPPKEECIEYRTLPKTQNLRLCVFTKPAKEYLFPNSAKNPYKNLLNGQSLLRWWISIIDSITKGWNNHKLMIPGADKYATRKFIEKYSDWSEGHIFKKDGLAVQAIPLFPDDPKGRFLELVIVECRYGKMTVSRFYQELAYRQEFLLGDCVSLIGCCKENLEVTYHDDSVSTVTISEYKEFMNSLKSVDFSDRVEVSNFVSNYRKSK
# * = called active by the depositor; ? = inconclusive; . = not tested or not shown.
SMILES,SKKanGAS inh,CSC inhib,FN deposit inh,PglD DTNB,PfHsp90 set2,Rtt109 Vps75
CCCN(C)C[C@@H]1Oc2ncc(C#Cc3ccc(OC)c(OC)c3)cc2C(=O)N([C@H](C)CO)C[C@@H]1C,.,.,.,-1,.,.
Cc1ccccc1-c1cc(-c2ccccc2O)n[nH]1,55*,-5,-2,8,-7,1
C[C@H]1CN([C@@H](C)CO)C(=O)c2cc(/C=C/c3ccccc3)cnc2O[C@@H]1CN(C)C(=O)C1CCCCC1,.,.,.,-2,.,.
COC(=O)c1c(NC(=O)Cc2cccs2)sc2c1CCC(C)C2 (centres undefined),9,80*,.,1,10,-11
COc1ccc(-c2sc3ccc(OC)cc3c2C#CCCO)cc1,97*,99*,.,-2,-46,10
CN(C)CC(=O)Nc1ccc2c(c1)[C@@H]1C[C@@H](CC(=O)NCc3ccc(-c4ccccc4)cc3)O[C@@H](CO)[C@@H]1O2,.,.,-29,2,.,.
O=C(/C=C/c1ccc(Br)cc1)NC(=S)NNC(=O)c1ccco1,106*,19,-5,-1,34,25
Cc1cc(C)n(-c2nc(N(C)C)nc(N(C)C)n2)n1,2,-4,.,3,12,-6
CO[C@H]1CN(C)C(=O)c2cc(NC(=O)C3CCOCC3)ccc2OC[C@@H](C)N(C(C)=O)C[C@H]1C,.,.,-2,3,.,.
O=C(NC(=S)NNC(=O)c1ccccc1O)c1ccc([N+](=O)[O-])cc1,16,17,4,-5,9,7
C[C@@H]1CCCCO[C@@H](CN(C)CC2CC2)[C@H](C)CN([C@@H](C)CO)C(=O)c2cc(NS(=O)(=O)c3ccc(F)cc3)ccc2O1,.,.,.,-1,.,.
Cc1ccccc1C(=O)NNC(=S)NC(=O)c1ccccc1,48,-6,4,.,-43,9
COCC(=O)N1CCC2(CC1)CN[C@H](CO)c1c2c2ccc(OC)cc2n1C,.,.,-11,.,.,.
CCOc1c(OC(C)=O)ccc(/C=C/c2ccc3cccc(OC(C)=O)c3n2)c1[N+](=O)[O-],85*,-6,.,-2,-25,-5
CCOc1cc(/C=C/c2ccc3cccc([N+](=O)[O-])c3n2)ccc1O,6,7,-4,-4,-19,4
O=C(NCc1ccc(C(F)(F)F)cc1)c1ccc2c(c1)S(=O)(=O)c1ccccc1C2=O,51*,0,-3,-5,5,9
CCc1ccccc1NC(=S)NCCSc1ccc(Cl)cc1,50*,20,0,-4,11,-1
O=C(Nc1ccc2c(c1)[C@@H]1C[C@H](CC(=O)N3CCCCC3)O[C@H](CO)[C@@H]1O2)NC1CCCCC1,.,.,-1,.,.,.
COC(=O)c1[nH]nc(-c2ccccc2)c1-c1ccccc1,1,6,-2,.,5,54*
COc1ccccc1C(=O)NC(=S)NNC(=O)c1sc2ccccc2c1Cl,118*,55,6,.,3,0
CN1CCN(C2=Cc3ccc(Cl)cc3Sc3ccc(F)cc32)CC1,60*,121*,12,-4,-4,12
CNC(CC(C)C)C(=O)NC1C(=O)NC(CC(N)=O)C(=O)NC2C(=O)NC3C(=O)NC(C(=O)NC(C(=O)O)c4cc(O)cc(O)c4-c4cc3ccc4O)C(O)c3ccc(c(Cl)c3)Oc3cc2cc(c3OC2OC(CO)C(O)C(O)C2OC2CC(C)(N)C(O)C(C)O2)Oc2ccc(cc2Cl)C1O (centres undefined),102*,-5,-1,-3,-8,0
COC(=O)c1c(NC(=O)c2ccccc2)sc(C(N)=O)c1C,0,.,19,.,-34,-22
O=C(N/N=C/c1ccc(O)c(O)c1)NC12CC3CC(CC(C3)C1)C2,-3,29,13,.,12,.
Cc1ccccc1OCC(=O)Nc1ccccc1NC(=O)c1ccco1,-4,-12,-4,-2,-3,1
SMILES,SKKanGAS inh,CSC inhib,FN deposit inh,PglD DTNB,PfHsp90 set2,Rtt109 Vps75
CCCc1ccc(Oc2c(-c3ccc(O)c(C)c3O)n[nH]c2C)cc1,95*,100*,3,.,7,4
O=C(/C=C/c1ccc2c(c1)OCCCO2)c1ccc2ccccc2c1O,1,95*,-5,-4,-34,5
CN1C(=O)c2cc(NC(=O)Cc3cccs3)ccc2OC[C@H]2O[C@@H](CC(=O)O)CC[C@@H]21,.,.,-9,.,.,.
Clc1nssc1=Nc1ccc(Br)cc1,0,.,6,.,105*,-2
COc1ccc(CN(C)C[C@@H]2Oc3c(NC(=O)NC(C)C)cccc3C(=O)N([C@@H](C)CO)C[C@@H]2C)cc1,.,.,-2,3,.,.
CCOC(=O)C1=C(C)NC(=O)NC1c1ccc([N+](=O)[O-])o1 (centres undefined),5,-14,1,4,23,-1
